Rtt109 Vps75: blocks Candida albicans Rtt109/Vps75 acetyltransferase activity | Q5AAJ8 | purified Rtt109/Vps75, ThioGlo CoA-SH fluorescence, 4 h | inhibition, % at 34.9 µM | 0.16% of 330,000 active | AID 540336;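 active means inhibition of at least 50% in every replicate; inconclusive means best replicate reaches 50% inhibition but some replicates fall short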
HDAC3 inh: inhibitors of human histone deacetylase 3. O15379. recombinant HDAC3, fluorogenic peptide/trypsin coupled, fluorescence. inhibition, % at 8.3 µM. 0.15% of 320,000 active. AID 2718; in the data active means inhibition above about 26%, passing the limit was not always enough; inconclusive means no clear call, values can overlap the other calls
FAS-TE inh: FAS thioesterase (human) inhibition; P49327; recombinant FAS-TE, OMFH fluorogenic substrate, fluorescence endpoint; inhibition, % at 15 µM; 0.67% of 360,000 active; AID 602261;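 active means compounds whose normalised, plate-corrected inhibition of enzyme fluorescence in the single-dose primary screen is 50% or more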;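 further: 0% = DMSO with enzyme and 100% = substrate without enzyme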
Target sequence (P49327 whole entry, looked up): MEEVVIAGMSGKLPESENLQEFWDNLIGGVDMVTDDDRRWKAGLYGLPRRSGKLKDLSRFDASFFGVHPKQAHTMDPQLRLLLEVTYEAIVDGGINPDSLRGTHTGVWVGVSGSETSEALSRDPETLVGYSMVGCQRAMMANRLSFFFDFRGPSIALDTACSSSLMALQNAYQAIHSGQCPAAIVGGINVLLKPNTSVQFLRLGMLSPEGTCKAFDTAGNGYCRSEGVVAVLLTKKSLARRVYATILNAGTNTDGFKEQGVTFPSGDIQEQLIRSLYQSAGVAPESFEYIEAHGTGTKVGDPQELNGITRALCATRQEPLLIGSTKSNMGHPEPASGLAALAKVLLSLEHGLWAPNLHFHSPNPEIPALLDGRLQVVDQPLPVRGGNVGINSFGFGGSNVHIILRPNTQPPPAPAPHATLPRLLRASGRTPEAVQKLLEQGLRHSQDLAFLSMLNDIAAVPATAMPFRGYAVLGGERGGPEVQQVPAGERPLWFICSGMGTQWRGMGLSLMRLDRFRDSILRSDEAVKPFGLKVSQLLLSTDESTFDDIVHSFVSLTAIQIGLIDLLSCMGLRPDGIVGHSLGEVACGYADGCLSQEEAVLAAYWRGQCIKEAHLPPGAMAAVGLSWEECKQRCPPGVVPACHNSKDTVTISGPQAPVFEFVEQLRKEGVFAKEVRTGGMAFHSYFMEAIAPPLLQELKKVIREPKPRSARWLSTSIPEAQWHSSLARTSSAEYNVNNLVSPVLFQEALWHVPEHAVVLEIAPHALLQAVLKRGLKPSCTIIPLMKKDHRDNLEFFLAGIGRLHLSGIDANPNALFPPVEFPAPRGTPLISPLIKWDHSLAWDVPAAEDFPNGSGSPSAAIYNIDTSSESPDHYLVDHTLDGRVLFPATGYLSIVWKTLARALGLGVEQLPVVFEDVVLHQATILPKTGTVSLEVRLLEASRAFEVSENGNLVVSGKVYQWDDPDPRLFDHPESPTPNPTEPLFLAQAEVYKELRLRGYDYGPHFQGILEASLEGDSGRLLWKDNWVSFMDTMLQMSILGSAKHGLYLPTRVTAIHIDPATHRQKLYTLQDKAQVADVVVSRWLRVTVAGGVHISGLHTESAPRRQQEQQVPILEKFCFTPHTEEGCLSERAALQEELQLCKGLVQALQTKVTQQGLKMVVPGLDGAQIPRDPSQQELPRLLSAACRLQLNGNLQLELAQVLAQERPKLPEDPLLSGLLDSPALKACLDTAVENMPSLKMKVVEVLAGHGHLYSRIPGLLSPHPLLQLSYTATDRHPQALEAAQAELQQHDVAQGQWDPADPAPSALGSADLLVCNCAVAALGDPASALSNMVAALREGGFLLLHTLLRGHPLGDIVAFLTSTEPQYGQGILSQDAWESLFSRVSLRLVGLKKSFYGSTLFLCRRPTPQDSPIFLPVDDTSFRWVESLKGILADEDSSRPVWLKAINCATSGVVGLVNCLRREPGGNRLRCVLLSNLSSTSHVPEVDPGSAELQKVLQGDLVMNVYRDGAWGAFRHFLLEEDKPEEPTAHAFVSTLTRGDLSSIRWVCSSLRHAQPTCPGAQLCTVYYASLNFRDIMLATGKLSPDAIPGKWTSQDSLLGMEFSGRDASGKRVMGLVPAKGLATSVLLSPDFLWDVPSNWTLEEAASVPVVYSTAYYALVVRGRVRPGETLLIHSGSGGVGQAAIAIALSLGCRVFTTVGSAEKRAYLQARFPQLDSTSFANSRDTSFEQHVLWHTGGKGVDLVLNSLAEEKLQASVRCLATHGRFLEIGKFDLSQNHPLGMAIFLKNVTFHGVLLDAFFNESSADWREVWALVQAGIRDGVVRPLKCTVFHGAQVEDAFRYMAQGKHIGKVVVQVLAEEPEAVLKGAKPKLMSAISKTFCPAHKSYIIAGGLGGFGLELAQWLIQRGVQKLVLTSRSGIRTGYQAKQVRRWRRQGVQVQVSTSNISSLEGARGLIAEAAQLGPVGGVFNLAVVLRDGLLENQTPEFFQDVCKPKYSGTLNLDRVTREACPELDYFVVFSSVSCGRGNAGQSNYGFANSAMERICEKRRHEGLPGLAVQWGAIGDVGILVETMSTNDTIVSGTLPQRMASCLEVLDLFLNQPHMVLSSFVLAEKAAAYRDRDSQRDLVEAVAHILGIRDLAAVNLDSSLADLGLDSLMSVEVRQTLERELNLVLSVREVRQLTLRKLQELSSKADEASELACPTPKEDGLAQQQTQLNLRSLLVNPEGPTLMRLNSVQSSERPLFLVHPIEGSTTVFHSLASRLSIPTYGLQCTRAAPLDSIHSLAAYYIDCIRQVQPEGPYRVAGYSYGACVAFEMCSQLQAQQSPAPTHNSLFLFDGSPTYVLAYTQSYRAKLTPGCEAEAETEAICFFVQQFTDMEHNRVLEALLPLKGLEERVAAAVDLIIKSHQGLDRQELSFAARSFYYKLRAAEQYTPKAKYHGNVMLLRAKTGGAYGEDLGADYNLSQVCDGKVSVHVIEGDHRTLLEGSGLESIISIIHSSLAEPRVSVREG
ALR inh: human ALR oxidase inhibition via reduced H2O2 | P55789 | purified ALR, DTT oxidation, H2O2 HRP-luminol luminescence | inhibition, % (concentration not given with the values) | 3.8% of 290,000 active | AID 485317;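 active means mean replicate inhibition above about 79%, with every replicate also reaching it, limit read from the data; inconclusive means only one of the two criteria met; inactive means mean below limit and not every replicate reaching it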
PfM18AAP inh: blocks P. falciparum M18 aspartyl aminopeptidase. recombinant PfM18AAP, H-Glu-NHMec fluorogenic cleavage. inhibition, % at 7.35 µM. 1.2% of 290,000 active. AID 1822;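 active means inhibition above the campaign mean inhibition over all tested compounds plus 3 SD, cut at about 28% in these data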;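 further: 0% = plate median of test compound wells and 100% = 2 mM ZnCl2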
UCH37 DUB inh: blocks the human deubiquitinase UCH37. Q9Y5K5. purified proteasome/UCH37, Ub-AMC cleavage fluorescence. inhibition, % (test concentration not listed). 0.33% of 330,000 active. AID 588478;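 active means mean inhibition over replicate wells above about 20%, limit read from the data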;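 further: 0% = compound-free wells with enzyme and 100% = wells lacking proteasome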
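System: Proteasome-associated human UCH37 deubiquitinase; Input: 0.15 nM proteasome in added enzyme buffer; Also added: Ub-AMC substrate from 1 µM stock; Incubation: 30 min compound-proteasome preincubation then 25 min substrate reaction, room temperature; Detection: fluorescence, ex 355 nm, em 460 nm; Read-out: % inhibition of Ub-AMC cleavage fluorescence; Benchmarks: no-proteasome and no-compound wells.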
An asterisk follows results filed as active. Compounds with a hit are over-represented: about 4.6% of the library has one in this group of screens.

Results for Cc1nn(-c2ccccc2)c(Oc2ccc(F)cc2)c1C=Nn1cnnc1 ?
UCH37 DUB inh: 1.9

How did O=C(Nc1cccc(Cl)c1)C1CCCN(S(=O)(=O)c2cnc[nH]2)C1 (centres undefined) do in these assays?
Rtt109 Vps75: -2.3; HDAC3 inh: 6.7; FAS-TE inh: -17.3; ALR inh: -35.0; PfM18AAP inh: -5.7; UCH37 DUB inh: 2.8

How did Cc1onc(-c2ccccc2)c1C(=O)NN=Cc1c[nH]c2ccccc12 do in these assays?
UCH37 DUB inh: 1.6

How did Cc1cccc(C=NNC(=O)c2cc3c(s2)-c2ccccc2CC3)c1 do in these assays?
UCH37 DUB inh: -106.9

Results for N#CC(=NNc1cccc(C(F)(F)F)c1)C(=O)c1ccsc1 ?
UCH37 DUB inh: 5.9

Results for O=C(CSc1nc(-c2ccccc2)c(-c2ccccc2)[nH]1)NCCN1C(=O)CSC1=O ?
Rtt109 Vps75: 13.6; HDAC3 inh: 0.3; FAS-TE inh: 1.1; ALR inh: 98.8*; PfM18AAP inh: 0.1; UCH37 DUB inh: 0.4

What do the screens show for `N#CCC(=O)Nc1ccc(C(=O)NCc2cccc(Cl)c2)cc1`?
Rtt109 Vps75: -7.7; HDAC3 inh: -6.6; FAS-TE inh: 10.6; ALR inh: 98.3*; PfM18AAP inh: -1.3; UCH37 DUB inh: -1.4

What do the screens show for `Cc1ccc(NC(=O)CC2S/C(=N/N=Cc3ccco3)NC2=O)cc1Cl` (centres undefined)?
UCH37 DUB inh: 5.1

Results for CC(=O)c1ccc(S(=O)(=O)Nc2cccc(S(=O)(=O)NC3=NCCC3)c2)cc1 ?
Rtt109 Vps75: -2.0; HDAC3 inh: 0.8; FAS-TE inh: -10.7; ALR inh: 99.6*; PfM18AAP inh: -0.7; UCH37 DUB inh: 5.4

What do the screens show for `COc1ccc(C(=O)NCC(=O)NN=Cc2c(C)[nH]c3ccccc23)cc1`?
UCH37 DUB inh: 6.6

Results for COC(=O)c1c(NC(C)=O)sc(C)c1C ?
Rtt109 Vps75: -4.3; FAS-TE inh: -5.1; PfM18AAP inh: -1.8; UCH37 DUB inh: 4.5

How did Cn1cnc2cc(NCc3ccccc3Cl)ccc21 do in these assays?
Rtt109 Vps75: -1.5; HDAC3 inh: -2.9; FAS-TE inh: -3.5; ALR inh: 89.8*; PfM18AAP inh: 10.6; UCH37 DUB inh: -5.5

Results for COC(=O)c1ccc(CSc2nc(C(F)(F)F)c3c(c2C#N)CCC3)o1 ?
Rtt109 Vps75: 1.7; HDAC3 inh: 16.5; FAS-TE inh: 32.7; ALR inh: 98.0*; PfM18AAP inh: 2.2; UCH37 DUB inh: -0.8

Results for Cc1cc2c(cc1C)NC(c1cccnc1)C1=C(CC(C)(C)CC1=O)N2 (centres undefined) ?
Rtt109 Vps75: -4.4; HDAC3 inh: 4.4; FAS-TE inh: -2.8; ALR inh: 93.9*; PfM18AAP inh: -1.2; UCH37 DUB inh: 2.1

How did CC/C(=C(/CC)c1ccc(O)cc1)c1ccc(O)cc1 do in these assays?
Rtt109 Vps75: 0.2; HDAC3 inh: 2.7; FAS-TE inh: 0.1; ALR inh: 99.0*; PfM18AAP inh: -10.5; UCH37 DUB inh: 2.2

How did Clc1ccc2nc(N3CCCCC3)sc2c1 do in these assays?
Rtt109 Vps75: 3.8; HDAC3 inh: -15.7; FAS-TE inh: 14.1; ALR inh: 14.2; PfM18AAP inh: -8.4; UCH37 DUB inh: -0.5

How did COc1ccccc1NS(=O)(=O)c1ccc(NN=Cc2c(C)nn(-c3ccccc3)c2N2CCCC2)c([N+](=O)[O-])c1 do in these assays?
UCH37 DUB inh: 11.4

What do the screens show for `CN(Cc1ccccc1)S(=O)(=O)c1ccc2[nH]cc(C(=O)NCC3CCCO3)c(=O)c2c1` (centres undefined)?
Rtt109 Vps75: 1.4; HDAC3 inh: 4.0; FAS-TE inh: 13.4; PfM18AAP inh: -8.3; UCH37 DUB inh: -1.7

How did O=C(CSc1nnc(-c2cccnc2)n1Cc1ccco1)c1ccc(Br)cc1 do in these assays?
Rtt109 Vps75: 2.5; HDAC3 inh: 13.9; FAS-TE inh: 5.7; ALR inh: 95.8*; PfM18AAP inh: -7.5; UCH37 DUB inh: 0.1

How did COc1ccc(OC)c(C=NNC(=O)CNC(=O)c2ccc(S(=O)(=O)N3CCCC3)cc2)c1 do in these assays?
UCH37 DUB inh: -71.4

How did COc1ccc(C=NN2CCN(c3ccc(Cl)cc3)CC2)cc1O do in these assays?
UCH37 DUB inh: 4.9

Results for O=C(NN=Cc1cccc2ccccc12)c1ccc(CN2CCOCC2)cc1 ?
UCH37 DUB inh: 4.1

What do the screens show for `Cc1ccc(Nc2ccc(N)cc2S(=O)(=O)O)cc1`?
Rtt109 Vps75: inconclusive; HDAC3 inh: -4.0; FAS-TE inh: -2.2; ALR inh: 99.6*; PfM18AAP inh: -15.2; UCH37 DUB inh: -25.4

What do the screens show for `Cc1ccc(CNC(=O)CC2Nc3c4ccccc4nc(=S)n3C2=O)cc1` (centres undefined)?
HDAC3 inh: -1.8; ALR inh: 17.5; PfM18AAP inh: 5.6; UCH37 DUB inh: 3.6

What do the screens show for `Cc1cccc(-c2nc(CS(=O)CC(=O)N3CCCCC3)c(C)o2)c1` (centres undefined)?
Rtt109 Vps75: 0.0; HDAC3 inh: -0.3; FAS-TE inh: -3.6; ALR inh: 99.6*; PfM18AAP inh: -0.3; UCH37 DUB inh: 4.3

Results for CCc1cc(-c2n[nH]c(=S)n2Cc2ccccc2)cs1 ?
Rtt109 Vps75: 6.7; HDAC3 inh: 3.2; FAS-TE inh: 3.0; ALR inh: 92.2*; PfM18AAP inh: 13.4; UCH37 DUB inh: 2.6

How did CC(=NNC(=O)OC(C)(C)C)c1ccco1 do in these assays?
UCH37 DUB inh: 0.3

What do the screens show for `Cc1cccc(C)c1Nc1c(-c2ccccn2)nc2ccccn12`?
Rtt109 Vps75: -6.4; HDAC3 inh: 0.3; FAS-TE inh: 9.4; ALR inh: 94.1*; PfM18AAP inh: 0.9; UCH37 DUB inh: -1.4

How did O=[N+]([O-])c1cccc(-c2n[nH]c(=S)n2Cc2ccccc2)c1 do in these assays?
Rtt109 Vps75: 1.0; HDAC3 inh: 0.2; FAS-TE inh: -1.9; ALR inh: inconclusive; PfM18AAP inh: 28.7*; UCH37 DUB inh: 4.9

Results for CC(C)n1c(NCc2ccc(N(C)C)cc2)nc2ccccc21 ?
Rtt109 Vps75: -2.6; HDAC3 inh: 6.0; FAS-TE inh: -1.6; ALR inh: 92.7*; PfM18AAP inh: 7.3; UCH37 DUB inh: 4.1

How did CC(=O)Nc1ccc(SCC(=O)c2ccc(Br)s2)cc1 do in these assays?
Rtt109 Vps75: 35.5; HDAC3 inh: 1.1; FAS-TE inh: 3.7; ALR inh: 99.1*; PfM18AAP inh: 25.3; UCH37 DUB inh: 12.0

What do the screens show for `CC(=NNS(=O)(=O)c1cccc([N+](=O)[O-])c1)c1ccc2c(c1)OCO2`?
UCH37 DUB inh: 1.0

Results for CC(=O)c1ccc(NS(=O)(=O)c2ccc(C)cc2)cc1 ?
Rtt109 Vps75: -7.7; HDAC3 inh: 0.0; FAS-TE inh: -3.6; ALR inh: 5.0; PfM18AAP inh: -9.6; UCH37 DUB inh: 6.7

How did COc1cc(/C=C/C2=NC(=O)C(C)(C)O2)ccc1O do in these assays?
HDAC3 inh: 24.8; ALR inh: 98.9*; PfM18AAP inh: 10.2; UCH37 DUB inh: -7.5

Compound activity as filed in PubChem BioAssay.
